For 15 compounds, MIC80 results are on record in ChEMBL document CHEMBL1629503, “Novel conformationally restricted triazole derivatives with potent antifungal activity” (2010).

Holding throughout (type): functional
For one experiment, the system named is Candida tropicalis. Briefly: Antifungal activity against Candida tropicalis after 24 hrs by serial dilution method. The method in brief:
(§1)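 Broth microdilution MIC per NCCLS recommendations in 96-well plates, using RPMI 1640 buffered with 0.165 M MOPS. Strains were ATCC or clinical isolates. Compounds were dissolved in DMSO and serially diluted in medium. Yeasts were incubated at 35 °C and growth was read at 24 h. MIC80 is the lowest concentration giving […] of control growth (turbidity).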

In a further experiment the test system is Candida parapsilosis. The experiment in a line: Antifungal activity against Candida parapsilosis after 24 hrs by serial dilution method. As to conditions: Lodderomyces parapsilosis. The essentials: as §1
The subject of another experiment is Kluyveromyces marxianus. The experiment in a line: Antifungal activity against Candida kefyr after 24 hrs by serial dilution method. The essentials:
as §1

A further experiment relates to Candida albicans. The experiment in a line: Antifungal activity against Candida albicans after 24 hrs by serial dilution method. The method in brief:
as §1

Another experiment deals with Trichophyton rubrum. The experiment in a line: Antifungal activity against Trichophyton rubrum after 7 days by serial dilution method. As to conditions: 168 h. The method in brief: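 Dermatophyte MIC by NCCLS-based serial dilution in 96-well plates, in RPMI 1640 buffered with 0.165 M MOPS. Compounds were dissolved in DMSO and diluted in growth medium. Incubation was at 28 °C. Strain was ATCC or clinical isolate. MIC80 is the lowest concentration reducing turbidity to […] of growth control.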

A further experiment concerns Cryptococcus neoformans. Briefly: Antifungal activity against Cryptococcus neoformans after 72 hrs by serial dilution method. The essentials:
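Yeast MIC by NCCLS serial microdilution in RPMI 1640 with 0.165 M MOPS, using an ATCC strain or clinical isolate. Test agents came from DMSO stocks diluted in medium. Incubation was at 35 °C with the read at 72 h. MIC80 is the lowest concentration at which turbidity was […] of drug-free control growth.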

In a further experiment the test system is Aspergillus fumigatus. Briefly: Antifungal activity against Aspergillus fumigatus after 7 days by serial dilution method. The conditions noted are these: 168 h. The essentials:
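Mould susceptibility by NCCLS serial dilution in 96-well plates, using MOPS-buffered (0.165 M) RPMI 1640 medium. Compounds were dissolved in DMSO and serially diluted in medium. Isolates were from ATCC or clinical sources. The endpoint MIC80 is the lowest concentration giving turbidity […] of control growth.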

Converted amounts (≈) assume the structure as drawn.

Regarding `CN(CC(O)(Cn1cncn1)c1ccc(F)cc1F)C1CCN(Cc2ccc(Cl)c(Cl)c2)CC1` (stereo not given), the MIC80 against Candida tropicalis was 0.0625 µg/mL (≈ 0.122 µM); against Candida parapsilosis, 0.0625 µg/mL (≈ 0.122 µM); with Kluyveromyces marxianus, 0.25 µg/mL (≈ 0.49 µM); against Candida albicans, 0.0625 µg/mL (≈ 0.122 µM); against Trichophyton rubrum, 0.25 µg/mL (≈ 0.49 µM); against Cryptococcus neoformans, 0.25 µg/mL (≈ 0.49 µM). The MIC80 in the experiment with Aspergillus fumigatus came out at 4 µg/mL (≈ 7.84 µM).
As for `CN(CC(O)(Cn1cncn1)c1ccc(F)cc1F)C1CCN(Cc2ccccc2)CC1` (stereo not given), the MIC80 turned out to be 1 µg/mL (≈ 2.26 µM) in the experiment with Candida tropicalis; 0.25 µg/mL (≈ 0.566 µM) in the experiment with Candida parapsilosis; 1 µg/mL (≈ 2.26 µM) in the experiment with Kluyveromyces marxianus; 0.25 µg/mL (≈ 0.566 µM) in the experiment on Candida albicans; 1 µg/mL (≈ 2.26 µM) against Trichophyton rubrum; 1 µg/mL (≈ 2.26 µM) with Cryptococcus neoformans. Moreover, the MIC80 with Aspergillus fumigatus was 64 µg/mL (≈ 145 µM).
In the case of `CN(CC(O)(Cn1cncn1)c1ccc(F)cc1F)C1CCN(Cc2ccc([N+](=O)[O-])cc2)CC1` (stereo not given), the MIC80 against Candida tropicalis was 0.25 µg/mL (≈ 0.514 µM); in the experiment with Candida parapsilosis it was 0.0625 µg/mL (≈ 0.128 µM); against Kluyveromyces marxianus it was 1 µg/mL (≈ 2.06 µM); against Candida albicans, 0.0625 µg/mL (≈ 0.128 µM); in the experiment with Trichophyton rubrum it was 0.25 µg/mL (≈ 0.514 µM); in the experiment on Cryptococcus neoformans it was 0.25 µg/mL (≈ 0.514 µM). The MIC80 against Aspergillus fumigatus amounted to 4 µg/mL (≈ 8.22 µM).
Turning to `CN(CC(O)(Cn1cncn1)c1ccc(F)cc1F)C1CCN(Cc2ccc(Br)cc2)CC1` (stereo not given), the MIC80 against Candida tropicalis amounted to 0.25 µg/mL (≈ 0.48 µM); against Candida parapsilosis it was 0.0625 µg/mL (≈ 0.12 µM); in the experiment on Kluyveromyces marxianus, 1 µg/mL (≈ 1.92 µM); against Candida albicans it was 0.0625 µg/mL (≈ 0.12 µM); against Trichophyton rubrum, 0.25 µg/mL (≈ 0.48 µM); in the experiment on Cryptococcus neoformans it was 0.25 µg/mL (≈ 0.48 µM). This compound also gave an MIC80 in the experiment with Aspergillus fumigatus of 4 µg/mL (≈ 7.69 µM).
As to `CN(CC(O)(Cn1cncn1)c1ccc(F)cc1F)C1CCN(Cc2ccccc2Cl)CC1` (stereo not given), the MIC80 came to 0.25 µg/mL (≈ 0.525 µM) in the experiment with Candida tropicalis; 0.0625 µg/mL (≈ 0.131 µM) in the experiment with Candida parapsilosis; 1 µg/mL (≈ 2.1 µM) against Kluyveromyces marxianus; 0.25 µg/mL (≈ 0.525 µM) with Candida albicans; 1 µg/mL (≈ 2.1 µM) with Trichophyton rubrum; 0.25 µg/mL (≈ 0.525 µM) in the experiment with Cryptococcus neoformans. The same compound gave an MIC80 against Aspergillus fumigatus of 4 µg/mL (≈ 8.4 µM).
With `CN(CC(O)(Cn1cncn1)c1ccc(F)cc1F)C1CCN(Cc2ccc(Cl)cc2Cl)CC1` (stereo not given), the MIC80 is 0.0625 µg/mL (≈ 0.122 µM) in the experiment on Candida tropicalis; 0.0625 µg/mL (≈ 0.122 µM) in the experiment with Candida parapsilosis; 0.25 µg/mL (≈ 0.49 µM) in the experiment on Kluyveromyces marxianus; 0.0625 µg/mL (≈ 0.122 µM) in the experiment with Candida albicans; 0.25 µg/mL (≈ 0.49 µM) in the experiment on Trichophyton rubrum; 0.25 µg/mL (≈ 0.49 µM) against Cryptococcus neoformans. The same compound displayed an MIC80 with Aspergillus fumigatus of 4 µg/mL (≈ 7.84 µM).
Consider `CN(CC(O)(Cn1cncn1)c1ccc(F)cc1F)C1CCN(Cc2cccc(Cl)c2)CC1` (stereo not given), for which the MIC80 with Candida tropicalis stood at 0.25 µg/mL (≈ 0.525 µM); against Candida parapsilosis it was 0.0625 µg/mL (≈ 0.131 µM); with Kluyveromyces marxianus, 1 µg/mL (≈ 2.1 µM); against Candida albicans it was 0.0625 µg/mL (≈ 0.131 µM); against Trichophyton rubrum, 0.25 µg/mL (≈ 0.525 µM); in the experiment on Cryptococcus neoformans, 0.0625 µg/mL (≈ 0.131 µM). For the same compound, the MIC80 in the experiment on Aspergillus fumigatus is 1 µg/mL (≈ 2.1 µM).
Consider `CN(CC(O)(Cn1cncn1)c1ccc(F)cc1F)C1CCN(Cc2ccc(C#N)cc2)CC1` (stereo not given), for which the MIC80 in the experiment with Candida tropicalis was found to be 0.25 µg/mL (≈ 0.536 µM); against Candida parapsilosis, 0.25 µg/mL (≈ 0.536 µM); in the experiment on Kluyveromyces marxianus, 0.0625 µg/mL (≈ 0.134 µM); with Candida albicans it was 0.0625 µg/mL (≈ 0.134 µM); against Trichophyton rubrum it was 0.0625 µg/mL (≈ 0.134 µM); against Cryptococcus neoformans, 0.0625 µg/mL (≈ 0.134 µM). The compound further had an MIC80 with Aspergillus fumigatus of 1 µg/mL (≈ 2.14 µM).
Consider `CN(CC(O)(Cn1cncn1)c1ccc(F)cc1F)C1CCN(Cc2cccc(Br)c2)CC1` (stereo not given), for which the MIC80 against Candida tropicalis was 0.0625 µg/mL (≈ 0.12 µM); against Candida parapsilosis, 0.0625 µg/mL (≈ 0.12 µM); in the experiment on Kluyveromyces marxianus it was 0.25 µg/mL (≈ 0.48 µM); in the experiment on Candida albicans it was 0.0625 µg/mL (≈ 0.12 µM); with Trichophyton rubrum, 0.25 µg/mL (≈ 0.48 µM); with Cryptococcus neoformans, 0.25 µg/mL (≈ 0.48 µM). In the experiment on Aspergillus fumigatus, this compound showed an MIC80 of 1 µg/mL (≈ 1.92 µM).
Take `CN(CC(O)(Cn1cncn1)c1ccc(F)cc1F)C1CCN(Cc2ccccc2F)CC1` (stereo not given): the MIC80 was 0.25 µg/mL (≈ 0.544 µM) against Candida tropicalis; 0.25 µg/mL (≈ 0.544 µM) against Candida parapsilosis; 0.25 µg/mL (≈ 0.544 µM) with Kluyveromyces marxianus; 0.25 µg/mL (≈ 0.544 µM) against Candida albicans; 1 µg/mL (≈ 2.18 µM) against Trichophyton rubrum; 0.25 µg/mL (≈ 0.544 µM) against Cryptococcus neoformans. The MIC80 in the experiment with Aspergillus fumigatus was determined as 16 µg/mL (≈ 34.8 µM).
Take `CN(CC(O)(Cn1cncn1)c1ccc(F)cc1F)C1CCN(Cc2ccc(F)cc2)CC1` (stereo not given): the MIC80 against Candida tropicalis worked out at 0.25 µg/mL (≈ 0.544 µM); against Candida parapsilosis it was 0.25 µg/mL (≈ 0.544 µM); with Kluyveromyces marxianus, 0.25 µg/mL (≈ 0.544 µM); with Candida albicans, 0.25 µg/mL (≈ 0.544 µM); against Trichophyton rubrum it was 1 µg/mL (≈ 2.18 µM); with Cryptococcus neoformans it was 0.25 µg/mL (≈ 0.544 µM). The MIC80 in the experiment with Aspergillus fumigatus came out at 16 µg/mL (≈ 34.8 µM).
In the case of `COc1cccc(CN2CCC(N(C)CC(O)(Cn3cncn3)c3ccc(F)cc3F)CC2)c1` (stereo not given), the MIC80 against Candida tropicalis is 0.25 µg/mL (≈ 0.53 µM); against Candida parapsilosis it was 0.25 µg/mL (≈ 0.53 µM); with Kluyveromyces marxianus, 0.25 µg/mL (≈ 0.53 µM); in the experiment on Candida albicans, 0.25 µg/mL (≈ 0.53 µM); in the experiment with Trichophyton rubrum it was 1 µg/mL (≈ 2.12 µM); in the experiment with Cryptococcus neoformans, 0.25 µg/mL (≈ 0.53 µM). This compound also yielded an MIC80 against Aspergillus fumigatus of 64 µg/mL (≈ 136 µM).
For `Cc1ccccc1CN1CCC(N(C)CC(O)(Cn2cncn2)c2ccc(F)cc2F)CC1` (stereo not given), the MIC80 against Candida tropicalis stood at 0.25 µg/mL (≈ 0.549 µM); against Candida parapsilosis, 0.25 µg/mL (≈ 0.549 µM); in the experiment on Kluyveromyces marxianus it was 0.25 µg/mL (≈ 0.549 µM); against Candida albicans, 0.0625 µg/mL (≈ 0.137 µM); with Trichophyton rubrum it was 1 µg/mL (≈ 2.2 µM); in the experiment on Cryptococcus neoformans, 0.25 µg/mL (≈ 0.549 µM). In the experiment with Aspergillus fumigatus, this compound had an MIC80 of 64 µg/mL (≈ 140 µM).
Take `CC(C)c1ccc(CN2CCC(N(C)CC(O)(Cn3cncn3)c3ccc(F)cc3F)CC2)cc1` (stereo not given): the MIC80 turned out to be 0.25 µg/mL (≈ 0.517 µM) in the experiment with Candida tropicalis; 0.25 µg/mL (≈ 0.517 µM) against Candida parapsilosis; 0.25 µg/mL (≈ 0.517 µM) with Kluyveromyces marxianus; 0.0156 µg/mL (≈ 0.0323 µM) in the experiment with Candida albicans; 0.25 µg/mL (≈ 0.517 µM) against Trichophyton rubrum; 0.25 µg/mL (≈ 0.517 µM) with Cryptococcus neoformans. Besides, the MIC80 against Aspergillus fumigatus came to 16 µg/mL (≈ 33.1 µM).
For `OC(Cn1cncn1)(Cn1cncn1)c1ccc(F)cc1F` [FLUCONAZOLE], the MIC80 in the experiment with Candida tropicalis amounted to 1 µg/mL (≈ 3.27 µM); in the experiment on Candida parapsilosis it was 0.25 µg/mL (≈ 0.816 µM); with Kluyveromyces marxianus, 1 µg/mL (≈ 3.27 µM); against Candida albicans, 0.25 µg/mL (≈ 0.816 µM); against Trichophyton rubrum, 1 µg/mL (≈ 3.27 µM); against Cryptococcus neoformans, 0.0625 µg/mL (≈ 0.204 µM). The same compound had an MIC80 against Aspergillus fumigatus above 64 µg/mL.

One may read the MIC80 as an inhibitory concentration at the 80% level, which refers to growth in some studies and to a panel of isolates in others. Lower therefore signals greater potency.
